Laboratory results from ChEMBL document CHEMBL1125641, “Syntheses and in vitro evaluation of water-soluble "cationic metalloporphyrin-ellipticine" molecules having a high affinity for DNA” (J Med Chem, 1991).

Assays:
[1] = system: Nucleic Acid; assay: DNA affinity constant to poly[d(A-T)]; format: nucleic-acid assay; conditions: Bos taurus
Procedure, shortened: (§1)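 Ethidium bromide displacement at 25 °C in 0.01 M cacodylate pH 7.0 with 10 mM NaCl, using 1.26 μM EB and 1 μM polynucleotide (poly[d(A-T)] or poly[d(G-C)]). Bound-EB fluorescence was read across varying drug concentrations. The concentration displacing 50% of EB came from nonlinear-regression fitting, and Kapp was derived from it by the Baguley method.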

[2] = system: Nucleic Acid; assay: DNA affinity constant to poly[d(G-C)]; format: nucleic-acid assay; conditions: Bos taurus; procedure, shortened: as §1
[3] = system: L1210; assay: Concentration required to reduce 50% growth of L1210 cells in 48 hr; format: functional, cell-based, Mus musculus
Procedure, shortened: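 Murine leukemia L1210 cells grown in vitro with the derivatives, which were dissolved in water. Growth was scored after 48 h against untreated controls. IC50 is the concentration that cuts cell multiplication by 50%. Values are the mean of two or three determinations, or four independent experiments where a standard deviation is given.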

[4] = system: L1210; assay: Concentration required to reduce 50% growth of L1210 cells in 48h; b=No inhibition at 7.5 uM; format: functional, cell-based, Mus musculus
Procedure, shortened: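 Murine leukaemia L1210 cells grown in vitro, with the metalloporphyrin derivatives dissolved in water. Growth was measured after 48 h against untreated controls. IC50 is the concentration that cuts the rate of cell multiplication by 50%. Values are the mean of two or three determinations, or of four independent experiments where a deviation is given.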

[5] = tested as the Zn salt or complex

## COc1ccc2[nH]c3c(C)c4cc[n+](CCCCC(=O)O)cc4c(C)c3c2c1
[1]
  K app: 2.5e+06 M⁻¹
[2]
  K app: 4.9e+06 M⁻¹
[3]; Mus musculus, L1210, 48 h
  IC50: > 23 µM

## BLEOMYCIN
[3]; l1210
  IC50: 1.7 µM

## CC(=O)[O-].CC(=O)[O-].CC(=O)[O-].CC(=O)[O-].COc1ccc2[nH]c3c(C)c4cc[n+](CCCCC(=O)Nc5ccc(-c6c7nc(c(-c8cc[n+](C)cc8)c8ccc([nH]8)c(-c8cc[n+](C)cc8)c8nc(c(-c9cc[n+](C)cc9)c9ccc6[nH]9)C=C8)C=C7)cc5)cc4c(C)c3c2c1.[Zn]
[1]; [5]
  K app: 2e+09 M⁻¹
[4]
  IC50: No growth inhibition
[2]; [5]
  K app: 1.9e+08 M⁻¹
